In the array DNA melting data of Ke et al. (doi:10.1101/2024.01.08.574731):

Legend:
[1] = melting temperature; fluorescence melt of hairpins on a sequencing array, two-state fit, raised by 9.35 °C to match UV melts; settings: sodium 0.088 M
Outline: (§1)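 Folding enthalpy and melting temperature were estimated with bootstrapped two-state fits and combined across four replicates by inverse-variance weighting, with fitted temperatures raised by 9.35 °C to match UV melts. The data were Cy3 fluorescence of library hairpins, with annealed Cy3 and quencher oligos, on a sequenced MiSeq flow cell in 50 mM Na-HEPES pH 8.0, 25 mM NaCl, imaged in 2.5 °C steps up to 60 °C and normalised to pre-quench Cy3 and control constructs.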

[2] = folding enthalpy; higher = less favourable; fluorescence melt of hairpins on a sequencing array, two-state fit; settings: sodium 0.088 M
Outline: as §1

GATCGAAATGTCGATC ((((((....))))))
Tm [1]: 48.7 °C | folding enthalpy [2]: -36.8 kcal/mol

GATCATACTGATGATC ((((((....))))))
Tm [1]: 46.3 °C | folding enthalpy [2]: -30.2 kcal/mol

GGTAGCGAAAGCTAACC ((((((....))).)))
Tm [1]: 53.8 °C | folding enthalpy [2]: -18.7 kcal/mol

GATCGACGCTCGATC ((((((...))))))
Tm [1]: 49.6 °C | folding enthalpy [2]: -41.3 kcal/mol

TGTGTGAAAACACA (((((....)))))
Tm [1]: 49 °C | folding enthalpy [2]: -20 kcal/mol

GCGCAGGGAAACCTGTGC ((.((((....)))).))
Tm [1]: 57.7 °C | folding enthalpy [2]: -28 kcal/mol

GGCCGCGAAAGCGTTGCC ((((((....)))..)))
Tm [1]: 56 °C | folding enthalpy [2]: -16.8 kcal/mol

GCTGTTGCGAAAGCAAGC (((..(((....))))))
Tm [1]: 47.3 °C | folding enthalpy [2]: -12.6 kcal/mol

GGTTAGTCGAAAGACACC (((..(((....))))))
Tm [1]: 35.5 °C | folding enthalpy [2]: -17.2 kcal/mol

GTTCTCGAAAGAGAGAAC ((((((....)))..)))
Tm [1]: 46.4 °C | folding enthalpy [2]: -25.1 kcal/mol

GGACCGCGAAAGCGTCC (((.(((....))))))
Tm [1]: 59.6 °C | folding enthalpy [2]: -17.1 kcal/mol

GTACGCGAAAGCGCTAC ((((((....))).)))
Tm [1]: 42.2 °C | folding enthalpy [2]: -13.2 kcal/mol

GCATACGGAAACGTATGC (((((((....)))))))
Tm [1]: 67.7 °C | folding enthalpy [2]: -47.5 kcal/mol

GCTCCTGGAAACGGGAGC (((((.(....).)))))
Tm [1]: 59.5 °C | folding enthalpy [2]: -41.1 kcal/mol

GTCCCCGAAAGGGGCGAC ((((((....)))..)))
Tm [1]: 65.8 °C | folding enthalpy [2]: -14 kcal/mol

GTGTCATCGAAAGATCAC (((..(((....))))))
Tm [1]: 32.4 °C | folding enthalpy [2]: -17.1 kcal/mol

GCCACGCGAAAGCCTCGC ((.(.((....)).).))
Tm [1]: 27 °C | folding enthalpy [2]: -7.67 kcal/mol

GATCTGTCTCCAGATC ((((((....))))))
Tm [1]: 48.4 °C | folding enthalpy [2]: -45.9 kcal/mol

GTTCTTCCGAAAGGAAAC (((..(((....))))))
Tm [1]: 27.5 °C | folding enthalpy [2]: -13.6 kcal/mol

GATGCCCGAAAGGGAATC (((.(((....))).)))
Tm [1]: 53.9 °C | folding enthalpy [2]: -37.9 kcal/mol

GATCTGACTGCAGATC ((((((....))))))
Tm [1]: 47 °C | folding enthalpy [2]: -23.7 kcal/mol

GATCTATGTCTAGATC ((((((....))))))
Tm [1]: 38.5 °C | folding enthalpy [2]: -26.6 kcal/mol

GTCGAACGAAAGTTTGAC (((.(((....))).)))
Tm [1]: 54.5 °C | folding enthalpy [2]: -42.2 kcal/mol

CGCGGACTGCTCCGCG ((((((....))))))
Tm [1]: 62.4 °C | folding enthalpy [2]: -39.8 kcal/mol

GATTCGGGAAACCAAATC ((((.((....)).))))
Tm [1]: 30.1 °C | folding enthalpy [2]: -22.3 kcal/mol

GAATGCGCGAAAGCGTTC (((..(((....))))))
Tm [1]: 26.1 °C | folding enthalpy [2]: -8.39 kcal/mol

GATCCTGACTAGGATC ((((((....))))))
Tm [1]: 56.7 °C | folding enthalpy [2]: -43.3 kcal/mol

GATCGGAAAGCCGATC ((((((....))))))
Tm [1]: 51.3 °C | folding enthalpy [2]: -35.4 kcal/mol

GATCGGTGACCCGATC ((((((....))))))
Tm [1]: 55.8 °C | folding enthalpy [2]: -36.5 kcal/mol

GAATTCGAAAGAATTC ((((((....))))))
Tm [1]: 54.4 °C | folding enthalpy [2]: -44.9 kcal/mol

GATCCTGTTAGGATC ((((((...))))))
Tm [1]: 55.4 °C | folding enthalpy [2]: -38.1 kcal/mol

GTTGAGGGAAACCTTGAC ((..(((....)))..))
Tm [1]: 29.7 °C | folding enthalpy [2]: -12 kcal/mol

GCTGCCGAAAGGCGAGC ((((((....))).)))
Tm [1]: 64.3 °C | folding enthalpy [2]: -18.6 kcal/mol

GTTAAGTCGAAAGACAAC (((..(((....))))))
Tm [1]: 27.8 °C | folding enthalpy [2]: -13.4 kcal/mol

GCAGACGGAAACATCTGC (((((.(....).)))))
Tm [1]: 44.5 °C | folding enthalpy [2]: -29.9 kcal/mol

GCGTCGCGAAAGCCAGGC ((.(.((....)).).))
Tm [1]: 33.8 °C | folding enthalpy [2]: -10.6 kcal/mol

CACGTGAAAACGTG (((((....)))))
Tm [1]: 58.6 °C | folding enthalpy [2]: -24.9 kcal/mol

GCGCAGCGAAAGCAGTGC ((.(.((....)).).))
Tm [1]: 54.4 °C | folding enthalpy [2]: -12 kcal/mol

GCTTGGGGAAACCCAAGC (((((((....)))))))
Tm [1]: 68.3 °C | folding enthalpy [2]: -43.6 kcal/mol

GATCAGAGGGCTGATC ((((((....))))))
Tm [1]: 47.7 °C | folding enthalpy [2]: -39.2 kcal/mol

GATCTAGCGTAGATC ((((((...))))))
Tm [1]: 37.7 °C | folding enthalpy [2]: -29.1 kcal/mol

GATCTGTTTACAGATC ((((((....))))))
Tm [1]: 58.6 °C | folding enthalpy [2]: -44.4 kcal/mol

GGAAGGCGAAAGCCCTCC (((.(((....))).)))
Tm [1]: 48.7 °C | folding enthalpy [2]: -16.8 kcal/mol

GAAATCGGAAACGATTCC (.(((((....))))).)
Tm [1]: 37.1 °C | folding enthalpy [2]: -16.6 kcal/mol

GCTGCGGGAAACCACAGC ((((.((....)).))))
Tm [1]: 52.7 °C | folding enthalpy [2]: -37.5 kcal/mol

GAGAGGCGAAAGCCACTC (((.(((....))).)))
Tm [1]: 53.3 °C | folding enthalpy [2]: -20.6 kcal/mol

GATAACGAAAGTTGATC ((((((....))).)))
Tm [1]: 27.6 °C | folding enthalpy [2]: -11.2 kcal/mol

GATCTGATAGCAGATC ((((((....))))))
Tm [1]: 46.8 °C | folding enthalpy [2]: -34.4 kcal/mol

GCCCGCGAAAGCGGAGGC ((((((....)))..)))
Tm [1]: 60 °C | folding enthalpy [2]: -13.7 kcal/mol

GACGAACGAAAGTTAGTC (((.(((....))).)))
Tm [1]: 49.9 °C | folding enthalpy [2]: -35.8 kcal/mol

GTGCAAGGAAACTTGCAC (((((((....)))))))
Tm [1]: 65.8 °C | folding enthalpy [2]: -31.8 kcal/mol

GTACGCCGAAAGGCATAC (((.(((....))).)))
Tm [1]: 44.7 °C | folding enthalpy [2]: -16.4 kcal/mol

GAGCCCCGAAAGGGACTC (((.(((....))).)))
Tm [1]: 58.6 °C | folding enthalpy [2]: -35.2 kcal/mol

GCGGACGGAAACGTCTGC ((.((((....)))).))
Tm [1]: 65.9 °C | folding enthalpy [2]: -36.3 kcal/mol

GGTCCTCGAAAGAGACC (((.(((....))))))
Tm [1]: 48.1 °C | folding enthalpy [2]: -31.3 kcal/mol

GCTTTGCGAAAGCAACGC ((.((((....)))).))
Tm [1]: 55.9 °C | folding enthalpy [2]: -20.8 kcal/mol

GGGTAGGGAAACCTGTCC ((..(((....)))..))
Tm [1]: 32.3 °C | folding enthalpy [2]: -17.2 kcal/mol

GGAAATGGAAACATTCCC ((.((((....)))).))
Tm [1]: 33.1 °C | folding enthalpy [2]: -25.1 kcal/mol

GATCGAGCGTCGATC ((((((...))))))
Tm [1]: 51 °C | folding enthalpy [2]: -31.7 kcal/mol

GCCATCGGAAACAATGGC (((((.(....).)))))
Tm [1]: 44.7 °C | folding enthalpy [2]: -29.6 kcal/mol

GTATTAGGAAACTAATGC (.(((((....))))).)
Tm [1]: 34.2 °C | folding enthalpy [2]: -28.2 kcal/mol

GCTAAAACGAAAGTTAGC (((..(((....))))))
Tm [1]: 40.1 °C | folding enthalpy [2]: -27.8 kcal/mol

GATCAATTGTTGATC ((((((...))))))
Tm [1]: 41.5 °C | folding enthalpy [2]: -30.6 kcal/mol

GTCCCCGAAAGGGAGGAC ((((((....)))..)))
Tm [1]: 49.7 °C | folding enthalpy [2]: -17.4 kcal/mol

GTGGCAGCGAAAGCTCAC (((..(((....))))))
Tm [1]: 43.7 °C | folding enthalpy [2]: -12.4 kcal/mol

GGTATGGGAAACCATGTC (..((((....))))..)
Tm [1]: 27.4 °C | folding enthalpy [2]: -13.5 kcal/mol

GATCCGTTTTCGGATC ((((((....))))))
Tm [1]: 61.8 °C | folding enthalpy [2]: -42.2 kcal/mol

GATCTATGATTAGATC ((((((....))))))
Tm [1]: 39.8 °C | folding enthalpy [2]: -31.9 kcal/mol

GTGCTTGGAAACAAGCGC (.(((((....))))).)
Tm [1]: 61.3 °C | folding enthalpy [2]: -32.2 kcal/mol

GAGACCCCGAAAGGGCTC (((..(((....))))))
Tm [1]: 47.2 °C | folding enthalpy [2]: -22.6 kcal/mol

GGGGGTGGAAACGCCCTC (.(((.(....).))).)
Tm [1]: 59.5 °C | folding enthalpy [2]: -28 kcal/mol

GATCAGAGTGCTGATC ((((((....))))))
Tm [1]: 50.2 °C | folding enthalpy [2]: -31.2 kcal/mol

GATTGAGGAAACTCGATC (((.(((....))).)))
Tm [1]: 43.2 °C | folding enthalpy [2]: -33.1 kcal/mol

GGCACCGAAAGGTCGGCC ((((((....)))..)))
Tm [1]: 49.9 °C | folding enthalpy [2]: -21.8 kcal/mol

GATCGGCCGAAAGGCATC (((..(((....))))))
Tm [1]: 26.9 °C | folding enthalpy [2]: -6.97 kcal/mol

GTATGGGCGAAAGCCTAC (((..(((....))))))
Tm [1]: 36.9 °C | folding enthalpy [2]: -7.19 kcal/mol

GCCAACGAAAGTTATGGC ((((((....)))..)))
Tm [1]: 45.7 °C | folding enthalpy [2]: -30.7 kcal/mol

GATCTCGGCGGAGATC ((((((....))))))
Tm [1]: 55.4 °C | folding enthalpy [2]: -48.8 kcal/mol

GCCTGGCCGAAAGGCGGC (((..(((....))))))
Tm [1]: 65.3 °C | folding enthalpy [2]: -18.4 kcal/mol

GATCCGCGCTCGGATC ((((((....))))))
Tm [1]: 57.4 °C | folding enthalpy [2]: -37.3 kcal/mol

CGCGGACTCCTCCGCG ((((((....))))))
Tm [1]: 68.9 °C | folding enthalpy [2]: -37.2 kcal/mol

GATCAAAGCTTTGATC ((((((....))))))
Tm [1]: 50.8 °C | folding enthalpy [2]: -57.4 kcal/mol

GTAGTGGGAAACTACTAC (((((.(....).)))))
Tm [1]: 47.5 °C | folding enthalpy [2]: -31.7 kcal/mol

GATCATGCACATGATC ((((((....))))))
Tm [1]: 56.3 °C | folding enthalpy [2]: -41.5 kcal/mol

GTGCTCGGAAACGGGTAC ((.(.((....)).).))
Tm [1]: 41.9 °C | folding enthalpy [2]: -32.8 kcal/mol

GTGAGCGAAAGCTGACAC ((((((....)))..)))
Tm [1]: 41.2 °C | folding enthalpy [2]: -16.6 kcal/mol

GATCACGAAAGTGAAATC ((((((....)))..)))
Tm [1]: 30.2 °C | folding enthalpy [2]: -10.7 kcal/mol

GAGCAACGAAAGTTCTC (((.(((....))))))
Tm [1]: 35.6 °C | folding enthalpy [2]: -20.1 kcal/mol

GGCGTCGGAAACGACACC ((.((((....)))).))
Tm [1]: 53.9 °C | folding enthalpy [2]: -30.1 kcal/mol

TTCTCGAAAGAGAA (((((....)))))
Tm [1]: 49.1 °C | folding enthalpy [2]: -15.2 kcal/mol

GCGCTTGCGAAAGCACGC (((..(((....))))))
Tm [1]: 55.2 °C | folding enthalpy [2]: -15.9 kcal/mol

CTTGAGAAATCAAG (((((....)))))
Tm [1]: 35.6 °C | folding enthalpy [2]: -11.1 kcal/mol
